ChEMBL document CHEMBL1138270, “Antimycobacterial activities of novel 1-(cyclopropyl/tert-butyl/4-fluorophenyl)-1,4-dihydro- 6-nitro-4-oxo-7-(substituted secondary amino)-1,8-naphthyridine-3-carboxylic acid” (J Med Chem, 2007)
In brackets after ≈: the same amount, converted by molar mass.

Columns and labels:
Mus musculus [1] = test: Phototoxicity in Swiss Albino mouse assessed as ear erythema at 140 mg/kg, po after 4 hrs of irradiation; type: organism-based; parameters: dose 140 mg/kg, route oral; conditions: in vivo
Mus musculus [2] = test: Phototoxicity in Swiss Albino mouse assessed as ear erythema at 140 mg/kg, po after 72 hrs of irradiation; type: organism-based; parameters: dose 140 mg/kg, route oral; conditions: in vivo
Mus musculus [3] = test: Phototoxicity in Swiss Albino mouse assessed as ear thickness at 140 mg/kg, po after 24 hrs of irradiation; type: organism-based; parameters: dose 140 mg/kg, route oral; conditions: in vivo
Outline: (§1)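 Female Swiss albino mice (~2 months, 20-25 g) were fasted ≥18 h and given 140 mg/kg orally by gavage; controls received 0.5% Na-CMC vehicle at 10 mL/kg. UVA started right after dosing, 4 h (~18 J/cm2). Ear thickness was measured before dosing and at 4, ~24, 48, 72 and 96 h, reported as mean of left and right ears ± SEM.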

Mus musculus [4] = test: Phototoxicity in Swiss Albino mouse assessed as ear erythema at 140 mg/kg, po after 24 hrs of irradiation; type: organism-based; parameters: dose 140 mg/kg, route oral; conditions: in vivo
Mus musculus [5] = test: Phototoxicity in Swiss Albino mouse assessed as ear thickness at 140 mg/kg, po after 4 hrs of irradiation; type: organism-based; parameters: dose 140 mg/kg, route oral; conditions: in vivo; outline: as §1
Mus musculus [6] = test: Phototoxicity in Swiss Albino mouse assessed as ear erythema at 140 mg/kg, po after 96 hrs of irradiation; type: organism-based; parameters: dose 140 mg/kg, route oral; conditions: in vivo
[7] = Inhibition of Mycobacterium smegmatis DNA gyrase supercoiling activity; parameters: species or system Mycolicibacterium smegmatis
Outline: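 Gyrase purified from M. smegmatis was preincubated with compound in DMSO (5% DMSO in reaction). 400 ng relaxed pUC18 was added in 35 mM Tris-HCl pH 7.5, 5 mM MgCl2, 25 mM K-glutamate, 2 mM spermidine, 2 mM ATP, BSA, tRNA and 5% glycerol, 1 h at 37 °C. Samples were heat-inactivated, run on 1% agarose in TAE, and ethidium-stained; IC50 was derived.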

Mus musculus [8] = test: Phototoxicity in Swiss Albino mouse assessed as ear erythema at 140 mg/kg, po after 48 hrs of irradiation; type: organism-based; parameters: dose 140 mg/kg, route oral; conditions: in vivo
[9] = tested on: Mycolicibacterium smegmatis; test: Antimicrobial activity against Mycobacterium smegmatis by agar dilution method; type: functional
Outline: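 Agar dilution against M. smegmatis ATCC 14468; MIC determined in duplicate.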

Mus musculus [10] = test: Phototoxicity in Swiss Albino mouse assessed as ear thickness at 140 mg/kg, po after 72 hrs of irradiation; type: organism-based; parameters: dose 140 mg/kg, route oral; conditions: in vivo; outline: as §1
Mus musculus [11] = test: Phototoxicity in UV light irradiated Swiss Albino mouse assessed ear erythema at 140 mg/kg, po; type: organism-based; parameters: dose 140 mg/kg, route oral; conditions: in vivo
[12] = tested on: Mycobacterium tuberculosis; test: Antimycobacterial activity against Mycobacterium tuberculosis H37Rv by agar dilution method; type: functional
Outline: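 MIC was determined by agar dilution, in duplicate.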

Mus musculus [13] = test: Phototoxicity in UV light irradiated Swiss Albino mouse assessed as ear thickness at 140 mg/kg, po; type: organism-based; parameters: dose 140 mg/kg, route oral; conditions: in vivo; outline: as §1
Vero = test: Cytotoxicity against Vero cells after 72 hrs by MTT assay; type: cell-based; conditions: Chlorocebus sabaeus
Outline: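 Vero cells were exposed to serially diluted compound up to 62.5 µg/mL for 72 h. Viability was read by cellular conversion of MTT to formazan (CellTiter 96 non-radioactive proliferation assay), and IC50 was derived.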

Mus musculus [14] = test: Phototoxicity in Swiss Albino mouse assessed as ear thickness at 140 mg/kg, po after 48 hrs of irradiation; type: organism-based; parameters: dose 140 mg/kg, route oral; conditions: in vivo; outline: as §1
Mus musculus [15] = test: Phototoxicity in Swiss Albino mouse assessed as ear thickness at 140 mg/kg, po after 96 hrs of irradiation; type: organism-based; parameters: dose 140 mg/kg, route oral; conditions: in vivo; outline: as §1
[16] = tested on: Mycobacterium tuberculosis; test: Antimycobacterial activity against Mycobacterium tuberculosis ATCC 35801 infected CD1 mouse assessed as spleen bacterial count at 25 mg/kg, ip after 35 days post infection; type: functional; conditions: route intraperitoneal
Outline: (§2)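 CD-1 mice were infected intravenously via the caudal vein with about 10⁷ viable M. tuberculosis ATCC 35801. Intraperitoneal treatment began 10 days after inoculation and ran for 10 days. At 35 days post-infection, spleens and right lungs were homogenized, serially diluted 10-fold and plated on 7H10 agar at 37 °C in ambient air for 4 weeks. Counts were compared with vehicle-treated controls and given as log CFU ± SEM.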

[17] = tested on: Mycobacterium tuberculosis; test: Antimycobacterial activity against Mycobacterium tuberculosis ATCC 35801 infected CD1 mouse assessed as lung bacterial count at 25 mg/kg, ip after 35 days post infection; type: functional; conditions: route intraperitoneal; outline: as §2
[18] = tested on: Mycobacterium tuberculosis; test: Antimycobacterial activity against Mycobacterium tuberculosis ATCC 35801 infected CD1 mouse assessed as spleen bacterial count at 50 mg/kg, ip after 35 days post infection; type: functional; conditions: route intraperitoneal; outline: as §2
[19] = tested on: Mycobacterium tuberculosis; test: Antimycobacterial activity against Mycobacterium tuberculosis ATCC 35801 infected CD1 mouse assessed as lung bacterial count at 50 mg/kg, ip after 35 days post infection; type: functional; conditions: route intraperitoneal; outline: as §2
Mus musculus [20] = test: Toxicity in C57BL/6 mouse at 500 mg/kg; type: organism-based; parameters: dose 500 mg/kg; conditions: in vivo
Outline: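 Maximum tolerated dose study in female C57BL/6 mice: single escalating doses of 100, 300 and 500 mg/kg, 3 mice/dose.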

| SMILES | Activity (Mus musculus [1]) | Activity (Mus musculus [2]) | Activity (Mus musculus [3]) [mm] | Activity (Mus musculus [4]) | Activity (Mus musculus [5]) [mm] | Activity (Mus musculus [6]) | IC50 [7] [µM] | Activity (Mus musculus [8]) | MIC [9] [µM] | Activity (Mus musculus [10]) [mm] | Activity (Mus musculus [11]) | MIC [12] [µM] | Activity (Mus musculus [13]) [mm] | IC50 (Vero) [µM] | Activity (Mus musculus [14]) [mm] | Activity (Mus musculus [15]) [mm] | further results |
| --- | --- | --- | --- | --- | --- | --- | --- | --- | --- | --- | --- | --- | --- | --- | --- | --- | --- |
| O=C(O)c1cn2c(n1)CN(c1nc3c(cc1[N+](=O)[O-])c(=O)c(C(=O)O)cn3-c1ccc(F)cc1)CC2 | Toxic | Non-toxic | 0.33 | Toxic | 0.32 | Non-toxic | > 202 | Non-toxic | 1.58 (≈ 0.781 µg/mL) | 0.33 | Non-toxic | 0.38 (≈ 0.188 µg/mL) | 0.27 | > 126 | 0.32 | 0.33 |  |
| CCn1cc(C(=O)O)c(=O)c2cc(F)c(N3CCNC(C)C3)c(F)c21 (stereo not given) [LOMEFLOXACIN] | Toxic | Toxic | 0.48 | Toxic | 0.4 | Toxic |  | Toxic |  | 0.64 | Toxic |  | 0.31 |  | 0.53 | 0.6 |  |
| NNC(=O)c1ccncc1 [ISONIAZID] |  |  |  |  |  |  |  |  | 45.6 (≈ 6.25 µg/mL) |  |  | 0.36 (≈ 0.0494 µg/mL) |  | > 456 |  |  | Log10 cfu [16]: 4.71; Log10 cfu [17]: 5.86 |
| CC1(C)COCN1c1nc2c(cc1[N+](=O)[O-])c(=O)c(C(=O)O)cn2C(C)(C)C | Non-toxic | Toxic | 0.26 | Non-toxic | 0.28 | Toxic | 256 | Toxic | 3.99 (≈ 1.56 µg/mL) | 0.3 | Non-toxic | 0.1 (≈ 0.039 µg/mL) | 0.24 | > 160 | 0.29 | 0.3 | Log10 cfu [18]: 5.13; Log10 cfu [19]: 5.6; Activity (Mus musculus [20]): Non-toxic |
| CC1CN(c2nc3c(cc2[N+](=O)[O-])c(=O)c(C(=O)O)cn3-c2ccc(F)cc2)CC(C)O1 (stereo not given) | Non-toxic | Non-toxic | 0.28 | Non-toxic | 0.25 | Non-toxic | 226 | Non-toxic | 1.79 (≈ 0.792 µg/mL) | 0.3 | Non-toxic | 0.43 (≈ 0.19 µg/mL) | 0.26 | 141 | 0.27 | 0.3 |  |
| COc1c(N2CCNC(C)C2)c(F)cc2c(=O)c(C(=O)O)cn(C3CC3)c12 (stereo not given) [GATIFLOXACIN] |  |  |  |  |  |  |  |  | 2.08 (≈ 0.781 µg/mL) |  |  | 1.04 (≈ 0.39 µg/mL) |  | > 155 |  |  | Log10 cfu [18]: 6.92; Log10 cfu [19]: 6.02 |
| CC(C)(C)n1cc(C(=O)O)c(=O)c2cc([N+](=O)[O-])c(N3CCSCC3)nc21 | Non-toxic | Non-toxic | 0.28 | Non-toxic | 0.28 | Non-toxic | 102 | Non-toxic | 1.99 (≈ 0.781 µg/mL) | 0.3 | Non-toxic | 0.99 (≈ 0.389 µg/mL) | 0.27 | 79.6 | 0.29 | 0.32 |  |
| O=C(O)c1cn(-c2ccc(F)cc2)c2nc(N3CCSCC3)c([N+](=O)[O-])cc2c1=O | Non-toxic | Non-toxic | 0.26 | Non-toxic | 0.27 | Non-toxic | > 232 | Non-toxic | 1.81 (≈ 0.779 µg/mL) | 0.29 | Non-toxic | 0.44 (≈ 0.189 µg/mL) | 0.25 | 72.6 | 0.26 | 0.29 |  |
